Data from ChEMBL document CHEMBL1250501, “Anti-tubercular agents. Part 5: synthesis and biological evaluation of benzothiadiazine 1,1-dioxide based congeners” (Eur J Med Chem, 2010).
≈ marks a conversion by molar mass, not a printed value. Calls of active or inactive are those of the source. The calls are words filed in the database; no cut-off is given here.

How the values were obtained:
Type in all cases: functional
Klebsiella pneumoniae [1] = assay: Antibacterial activity against Klebsiella pneumoniae at 50 ug/ml after 18 hrs by cup plate method
Outline: (§1)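 Agar well diffusion on Mueller-Hinton agar. Inoculum was adjusted to a 0.5 McFarland standard (about […] × 10⁸ CFU/mL) and swabbed over the plate three times, rotating about 60° each time, then the rim was swabbed. Compounds in DMSO went into duplicate 6 mm wells. Plates were incubated at 37 °C for 18 h and inhibition zone diameter read to the nearest mm. DMSO negative control; streptomycin and ciprofloxacin positive controls.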

Bacillus subtilis [2] = assay: Antibacterial activity against Bacillus subtilis at 100 ug/ml after 18 hrs by cup plate method; outline: as §1
Escherichia coli [3] = assay: Antibacterial activity against Escherichia coli at 50 ug/ml after 18 hrs by cup plate method; conditions: read-out: DIZ; outline: as §1
Candida albicans [4] = assay: Antifungal activity against Candida albicans MTCC 227 at 50 ug/ml after 48 hrs by cup plate method
Outline: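 Agar well (cup plate) diffusion on potato dextrose agar 39 g/L. Compounds dissolved in DMSO and loaded into 6 mm wells. Incubated at 28 ± 2 °C for 48 h. Inhibition zone diameter measured to the nearest millimetre, three replicates per treatment. DMSO solvent as negative control, amphotericin B as positive control.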

[5] = test system: Staphylococcus epidermidis; assay: Antibacterial activity against Staphylococcus epidermidis at 100 ug/ml after 18 hrs by cup plate method; outline: as §1
Escherichia coli [6] = assay: Antibacterial activity against Escherichia coli at 100 ug/ml after 18 hrs by cup plate method; outline: as §1
[7] = test system: Mycobacterium tuberculosis; assay: Antimycobacterial activity against Mycobacterium tuberculosis H37Rv after 3 to 4 weeks by broth microdilution assay
Outline: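 MIC by broth microdilution on compounds active in a single-concentration primary screen. Plates incubated 3–4 weeks at 37 °C in a CO₂ incubator. Wells read visually for absence of growth turbidity.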

Pseudomonas aeruginosa [8] = assay: Antibacterial activity against Pseudomonas aeruginosa at 100 ug/ml after 18 hrs by cup plate method; outline: as §1
Candida albicans [9] = assay: Antifungal activity against Candida albicans MTCC 227 at 100 ug/ml after 48 hrs by cup plate method; conditions: MTCC 227, 48 h, read-out: IZ
Outline: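 Agar well (cup plate) diffusion on potato dextrose agar 39 g/L, with compounds dissolved in DMSO. Plates were incubated at 28 ± 2 °C for 48 h and inhibition zones measured to the nearest mm. Three replicates per treatment. Amphotericin B positive control; solvent control included.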

Bacillus subtilis [10] = assay: Antibacterial activity against Bacillus subtilis at 50 ug/ml after 18 hrs by cup plate method; outline: as §1
Klebsiella pneumoniae [11] = assay: Antibacterial activity against Klebsiella pneumoniae at 100 ug/ml after 18 hrs by cup plate method; outline: as §1
Staphylococcus aureus [12] = assay: Antibacterial activity against Staphylococcus aureus at 100 ug/ml after 18 hrs by cup plate method; conditions: read-out: DIZ; outline: as §1
[13] = test system: Staphylococcus epidermidis; assay: Antibacterial activity against Staphylococcus epidermidis at 50 ug/ml after 18 hrs by cup plate method; conditions: read-out: DIZ; outline: as §1
Staphylococcus aureus [14] = assay: Antibacterial activity against Staphylococcus aureus at 50 ug/ml after 18 hrs by cup plate method; outline: as §1
Pseudomonas aeruginosa [15] = assay: Antibacterial activity against Pseudomonas aeruginosa at 50 ug/ml after 18 hrs by cup plate method; conditions: read-out: DIZ; outline: as §1

Structure (SMILES) | diameter of the inhibition zone (DIZ) (Klebsiella pneumoniae [1]) | zone of inhibition at 50 µg/mL (Escherichia coli [3]) [mm] | MIC [7] [µg/mL] | zone of inhibition at 100 µg/mL (Candida albicans [9]) [mm] | diameter of the inhibition zone (DIZ) (Bacillus subtilis [10]) | zone of inhibition at 100 µg/mL (Staphylococcus aureus [12]) [mm] | zone of inhibition at 50 µg/mL [13] [mm] | zone of inhibition at 50 µg/mL (Pseudomonas aeruginosa [15]) [mm] | further results
O=C(c1ccc([N+](=O)[O-])o1)N1CCN(C2=NS(=O)(=O)c3ccccc3N2c2ccccc2)CC1 | inactive | 10 | > 16 | 17 | inactive | 15 | 10 | 10 | zone of inhibition at 100 µg/mL (Bacillus subtilis [2]; read-out: DIZ): 19 mm; zone of inhibition at 50 µg/mL (Candida albicans [4]; MTCC 227, 48 h, read-out: IZ): 10 mm; zone of inhibition at 100 µg/mL ([5]; read-out: DIZ): 17 mm; zone of inhibition at 100 µg/mL (Escherichia coli [6]; read-out: DIZ): 20 mm; zone of inhibition at 100 µg/mL (Pseudomonas aeruginosa [8]; read-out: DIZ): 16 mm; zone of inhibition at 100 µg/mL (Klebsiella pneumoniae [11]; read-out: DIZ): 11 mm; diameter of the inhibition zone (DIZ) (Staphylococcus aureus [14]): inactive
CN1C(N2CCN(C(=O)c3ccc([N+](=O)[O-])o3)CC2)=NS(=O)(=O)c2ccccc21 | inactive | 9 | 16 (≈ 38.1 µM) | 12 | inactive | 18 | 10 | 10 | diameter of the inhibition zone (DIZ) (Bacillus subtilis [2]): inactive; inhibition zone (IZ) (Candida albicans [4]): inactive; diameter of the inhibition zone (DIZ) [5]: inactive; diameter of the inhibition zone (DIZ) (Escherichia coli [6]): inactive; diameter of the inhibition zone (DIZ) (Pseudomonas aeruginosa [8]): inactive; diameter of the inhibition zone (DIZ) (Klebsiella pneumoniae [11]): inactive; zone of inhibition at 50 µg/mL (Staphylococcus aureus [14]; read-out: DIZ): 17 mm
